Results published in ChEMBL document CHEMBL4689842, “EUbOPEN Chemogenomics Library wave 1” (2021).
Several values for one entry are separate records, joined by “and”; a condition that tells them apart may be missing. Identical values can stand only once.

Test system: U2OS
Assay: Multiplex assay against U2OS
Format: toxicity, cell-based
Conditions: human, 10 µM, compound concentration 10 uM
Outline: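 Tubulin, mitochondrial-mass and membrane-permeability phenotypes are per cents of healthy-nucleus cells. Cells were gated by CellPathfinder machine learning into Hoechst high-intensity objects or normal cells, normal cells into healthy, pyknosed or fragmented nuclei, and pyknosed cells into mitotic or apoptotic. Before that, live cells stained at seeding with Hoechst33342, BioTracker Green Microtubule Cytoskeleton Dye, MitoTracker Red and Annexin V Alexa Fluor 680 were imaged on a CQ1 microscope at 37°C and 5% CO2 after compound addition.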

**Q.** What does the source list for CN1C(=O)c2sccc2N(C)c2nc(Nc3ccc(S(N)(=O)=O)cc3)ncc21?
**A.** Population Apoptotic (%) (12 h, replicate 1): 30% and 31%; Population Fragmented Nuclei (%) (12 h, replicate 1): 5% and 4%; Population Healthy Nuclei (%) (12 h, replicate 1): 88% and 84%; Population Hoechst High Intensity Objects (%) (12 h, replicate 1): 1%; Population Membrane Permeable-Phenotype (%) (12 h, replicate 1): 14% and 7%; Population Mitochondria Different-Phenotype (%) (12 h, replicate 1): 17% and 22%; Population Mitotic Cells (%) (12 h, replicate 1): 70% and 68%; Population Normal (%) (12 h, replicate 1): 98%; Population Pyknosed Nuclei (%) (12 h, replicate 1): 5% and 10%; Population Tubulin-Different-Phenotype (%) (12 h, replicate 1): 15% and 31%; Total Cell Count (12 h, replicate 1): 144 and 172; Population Fragmented Nuclei (%) (12 h, replicate 2): 6% and 13%; Population Healthy Nuclei (%) (12 h, replicate 2): 83% and 78%; Population Hoechst High Intensity Objects (%) (12 h, replicate 2): 8% and 19%; Population Membrane Permeable-Phenotype (%) (12 h, replicate 2): 19% and 8%; Population Mitochondria Different-Phenotype (%) (12 h, replicate 2): 36% and 35%; Population Mitotic Cells (%) (12 h, replicate 2): 90% and 66%; Population Normal (%) (12 h, replicate 2): 91% and 80%; Population Pyknosed Nuclei (%) (12 h, replicate 2): 9% and 7%; Population Tubulin-Different-Phenotype (%) (12 h, replicate 2): 18% and 21%; Total Cell Count (12 h, replicate 2): 94 and 98; Population Apoptotic (%) (24 h, replicate 1): 28% and 42%; Population Fragmented Nuclei (%) (24 h, replicate 1): 4% and 6%; Population Healthy Nuclei (%) (24 h, replicate 1): 92% and 84%; Population Hoechst High Intensity Objects (%) (24 h, replicate 1): 0% and 1%; Population Membrane Permeable-Phenotype (%) (24 h, replicate 1): 7% and 6%; Population Mitochondria Different-Phenotype (%) (24 h, replicate 1): 15% and 44%; Population Mitotic Cells (%) (24 h, replicate 1): 71% and 57%; Population Normal (%) (24 h, replicate 1): 99% and 98%; Population Pyknosed Nuclei (%) (24 h, replicate 1): 2% and 9%; Population Tubulin-Different-Phenotype (%) (24 h, replicate 1): 42%; Total Cell Count (24 h, replicate 1): 142 and 237; Population Fragmented Nuclei (%) (24 h, replicate 2): 9% and 12%; Population Healthy Nuclei (%) (24 h, replicate 2): 80%; Population Hoechst High Intensity Objects (%) (24 h, replicate 2): 8% and 12%; Population Membrane Permeable-Phenotype (%) (24 h, replicate 2): 11%; Population Mitochondria Different-Phenotype (%) (24 h, replicate 2): 57% and 27%; Population Mitotic Cells (%) (24 h, replicate 2): 63% and 100%; Population Normal (%) (24 h, replicate 2): 91% and 87%; Population Pyknosed Nuclei (%) (24 h, replicate 2): 10% and 3%; Population Tubulin-Different-Phenotype (%) (24 h, replicate 2): 17% and 40%; Total Cell Count (24 h, replicate 2): 112 and 90
